Assay results taken from ChEMBL document CHEMBL1828544, “Structural modification of honokiol, a biphenyl occurring in Magnolia officinalis: the evaluation of honokiol analogues as inhibitors of angiogenesis and for their cytotoxicity and structure-activity relationship” (J Med Chem, 2011).
Activity calls are given as the source filed them. No cut-off for these calls is given here.

Tests used:
[1] = test system: HUVEC; assay: Antiproliferative activity against human HUVEC cells after 24 hrs by MTT assay; type: functional, cell-based
Summary of the method: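 Primary HUVECs grown on gelatin in M-199 with 20% FBS, 10 ng/mL bFGF, 2 ng/mL VEGF, 5% CO2, 37 °C. Cells (5 × 10^3/well) exposed to a range of compound concentrations for 24 h. MTT added for 3 h, formazan dissolved in DMSO, absorbance read at 570 nm. IC50 from percentage growth versus untreated control.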

[2] = test system: A549; assay: Antiproliferative activity against human A549 cells after 24 hrs by MTT assay; type: functional, cell-based; settings: A549, 24 h
Summary of the method: (§1)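 Cells (5 × 10^3/well) kept at 37 °C, 5% CO2 and treated with varied compound concentrations for 24 h. MTT given for a further 3 h, precipitate dissolved in DMSO, absorbance taken at 570 nm. IC50 calculated from percentage growth relative to untreated control.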

[3] = test system: HepG2; assay: Antiproliferative activity against human HepG2 cells after 24 hrs by MTT assay; type: functional, cell-based; settings: HepG2, 24 h; summary of the method: as §1
[4] = Antiproliferative activity against mouse LL/2 cells after 24 hrs by MTT assay; type: functional, cell-based; settings: Lewis lung carcinoma; summary of the method: as §1
[5] = species on record: Danio rerio; assay: Antiangiogenic activity in fli-1:enhanced GFP expressing transgenic zebrafish embryo assessed as inhibition of neovacularisation at 40 uM after 24 hrs relative to control; type: functional
Summary of the method: (§2)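 fli-1:EGFP transgenic zebrafish embryos sorted at about 6 hpf (6 per well), exposed in embryo water to compound at 5–40 μM for 24 h. Then anesthetized with 0.05% 2-phenoxyethanol, photographed and quantified.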

[6] = species on record: Danio rerio; assay: Antiangiogenic activity in fli-1:enhanced GFP expressing transgenic zebrafish embryo assessed as inhibition of neovacularisation at 5 uM after 24 hrs relative to control; type: functional; summary of the method: as §2
[7] = species on record: Danio rerio; assay: Antiangiogenic activity in fli-1:enhanced GFP expressing transgenic zebrafish embryo assessed as inhibition of neovacularisation at 10 uM after 24 hrs relative to control; type: functional; summary of the method: as §2
[8] = species on record: Danio rerio; assay: Antiangiogenic activity in fli-1:enhanced GFP expressing transgenic zebrafish embryo assessed as inhibition of neovacularisation at 20 uM after 24 hrs relative to control; type: functional; summary of the method: as §2

Structure (SMILES) | IC50 [1] | IC50 [2] | IC50 [3] | IC50 [4] | inhibition (INH) [5] | inhibition [6] | inhibition (INH) [7] | inhibition (INH) [8] | inhibition (INH) [6] | inhibition [7]
C=CCc1ccc(OCC(=O)OCC)c(-c2ccc(OCC(=O)OCC)c(CC=C)c2)c1 | > 100 µM | > 91.3 µM | 68.9 µM | > 91.3 µM | – | – | – | – | – | –
C=CCc1ccc(OCCC)c(-c2ccc(O)c(CC=C)c2)c1 | 73.3 µM | 53.8 µM | 49.9 µM | 45.8 µM | <25% | inactive | <25% | <25% | – | –
C=CCc1ccc(OC)c(-c2cccc([N+](=O)[O-])c2)c1 | > 100 µM | > 100 µM | > 100 µM | 89.4 µM | – | – | – | – | – | –
C=CCc1cc(-c2cccc(C(F)(F)F)c2)ccc1O | 76 µM | 73 µM | 58.3 µM | 65.9 µM | – | – | – | – | – | –
C=CC(C)(C)c1cc(-c2ccc(OC)cc2)ccc1O | > 100 µM | > 100 µM | 91 µM | > 100 µM | – | – | – | – | – | –
C=CCc1cc(C=O)c(OCC)c(-c2ccc(OCC)c(CC=C)c2)c1 | 37.9 µM | 39 µM | 28.5 µM | 31.9 µM | <25% | inactive | <25% | <25% | – | –
C=CCc1cc(-c2ccc(OC)cc2OC)ccc1O | > 100 µM | > 100 µM | > 100 µM | > 100 µM | – | – | – | – | – | –
C=CCc1ccc(O)c(-c2cccc([N+](=O)[O-])c2)c1 | 79.1 µM | > 100 µM | 62.3 µM | 61.4 µM | – | inactive | <25% | <25% | – | –
C=CCc1cc(-c2ccc(OC)cc2)ccc1OC | > 100 µM | > 100 µM | > 100 µM | > 100 µM | – | – | – | – | – | –
C=CCc1cc(-c2cccc([N+](=O)[O-])c2)cc(CC=C)c1O | > 100 µM | 80 µM | 80.5 µM | 56.5 µM | <25% | inactive | <25% | <25% | – | –
C=CCc1ccc(OC(C)C)c(-c2ccc(O)c(CC=C)c2)c1 | 65.5 µM | 53.2 µM | 63.5 µM | 48.4 µM | <25% | – | <25% | <25% | <25% | –
C=CCc1cc(-c2cccc(NC(C)=O)c2)ccc1OC | > 100 µM | > 100 µM | 60.1 µM | 65.1 µM | – | – | – | – | – | –
C=CCc1cc(-c2ccc(OC)cc2)cc(CC=C)c1O | > 100 µM | 75.6 µM | 69.2 µM | 60.3 µM | <25% | inactive | <25% | <25% | – | –
C=CCc1ccc(OC)c(-c2ccc(OC)cc2)c1 | > 100 µM | 95.4 µM | > 100 µM | 71.1 µM | – | – | – | – | – | –
C=CCc1ccc(OC)c(-c2ccc(OC)c(CC=C)c2)c1 | > 100 µM | – | > 136 µM | > 136 µM | – | – | – | – | – | –
C=CCOc1ccc(-c2ccc(OC)cc2)cc1CC=C | > 100 µM | > 100 µM | > 100 µM | > 100 µM | – | – | – | – | – | –
C=CCc1cc(C=O)c(OC)c(-c2ccc(OC)c(CC=C)c2)c1 | 39.1 µM | 42.6 µM | 53.9 µM | 40.8 µM | <25% | – | <25% | <25% | <25% | –
C=CCc1cc(CO)c(O)c(-c2ccc(O)c(CC=C)c2)c1 | > 100 µM | > 135 µM | > 135 µM | > 135 µM | – | – | – | – | – | –
C=CCc1cc(-c2cccc(SC)c2)ccc1O | > 100 µM | 66 µM | > 100 µM | > 100 µM | – | – | – | – | – | –
C=CCc1cc(-c2ccccc2C(F)(F)F)ccc1O | 82 µM | 59.7 µM | 52.4 µM | 60.3 µM | <25% | inactive | <25% | <25% | – | –
C=CCc1cc(-c2ccc(C(F)(F)F)cc2)ccc1OC | > 100 µM | > 100 µM | 89 µM | 78.8 µM | – | – | – | – | – | –
C=CCc1cc(-c2cccc(OC)c2)ccc1O | > 100 µM | > 100 µM | > 100 µM | > 100 µM | – | – | – | – | – | –

Structure (SMILES) | IC50 [1] | IC50 [2] | IC50 [3] | IC50 [4] | inhibition (INH) [5] | inhibition [6] | inhibition (INH) [7] | inhibition (INH) [8] | inhibition (INH) [6] | inhibition [7]
C=CCc1ccc(OCC)c(-c2ccc(O)c(CC=C)c2)c1 | 68.2 µM | 81.6 µM | 71.5 µM | 67.6 µM | – | – | – | – | – | –
C=CC(C)(C)c1cc(-c2cccc([N+](=O)[O-])c2)ccc1O | 77 µM | 64 µM | 56 µM | 45.1 µM | <25% | inactive | – | <25% | – | inactive
C=CCc1ccc(OC(C)C)c(-c2ccc(OC(C)C)c(CC=C)c2)c1 | > 100 µM | > 114 µM | > 114 µM | > 114 µM | – | – | – | – | – | –
C=CCc1cc(-c2ccccc2)ccc1O | > 100 µM | > 100 µM | > 100 µM | > 100 µM | – | – | – | – | – | –
C=CCOc1ccc(-c2cccc([N+](=O)[O-])c2)cc1CC=C | > 100 µM | > 100 µM | > 100 µM | > 100 µM | – | – | – | – | – | –
C=CCc1ccc(OC)c(-c2ccc(O)c(CC=C)c2)c1 | 61.8 µM | – | 57.5 µM | 108 µM | – | – | – | – | – | –
C=CCc1cc(-c2ccc(F)cc2)ccc1O | > 100 µM | > 100 µM | > 100 µM | > 100 µM | – | – | – | – | – | –
C=CCc1cc(-c2cc(F)cc(F)c2)ccc1O | 80 µM | > 100 µM | > 100 µM | 78.2 µM | <25% | – | <25% | <25% | <25% | –
C=CCc1cc(-c2cccc([N+](=O)[O-])c2)ccc1O | > 100 µM | > 100 µM | > 100 µM | > 100 µM | – | – | – | – | – | –
C=CCc1cc(-c2ccc(OC)c(OC)c2)ccc1O | > 100 µM | > 100 µM | > 100 µM | > 100 µM | – | – | – | – | – | –
C=CCc1cc(CO)c(O)c(-c2cc(CO)c(O)c(CC=C)c2)c1 | > 100 µM | > 123 µM | > 123 µM | > 123 µM | – | – | – | – | – | –
C=CCc1ccc(OCC)c(-c2ccc(OCC)c(CC=C)c2)c1 | > 100 µM | > 124 µM | > 124 µM | > 124 µM | – | – | – | – | – | –
C=CCc1cc(C=O)c(OCC(=O)OCC)c(-c2ccc(OCC(=O)OCC)c(CC=C)c2)c1 | 86.9 µM | > 85.8 µM | > 85.2 µM | 26.1 µM | – | – | – | – | – | –
C=CCc1cc(-c2ccc(OC)cc2)ccc1O | > 100 µM | > 100 µM | > 100 µM | > 100 µM | – | – | – | – | – | –
C=CCc1ccc(O)c(-c2ccc(OCCC)c(CC=C)c2)c1 | 89.3 µM | 82.4 µM | > 130 µM | 64.8 µM | – | – | – | – | – | –
C=CCc1ccc(O)c(-c2ccc(OC(C)C)c(CC=C)c2)c1 | 70.5 µM | 42.7 µM | 48.4 µM | 49.1 µM | – | inactive | <25% | <25% | – | –
C=CCc1ccc(O)c(-c2ccc(OCC)c(CC=C)c2)c1 | 67.1 µM | 51 µM | 73.8 µM | 61.6 µM | – | – | – | – | – | –
C=CCc1ccc(OCCC)c(-c2ccc(OCCC)c(CC=C)c2)c1 | > 100 µM | > 114 µM | > 114 µM | > 114 µM | – | – | – | – | – | –
C=CCc1cc(-c2cccc([N+](=O)[O-])c2)ccc1OC | > 100 µM | > 100 µM | > 100 µM | > 100 µM | – | – | – | – | – | –
C=CCc1cc(-c2ccc(C(F)(F)F)cc2)ccc1O | 74 µM | 76 µM | 60.3 µM | 74.8 µM | <25% | inactive | <25% | <25% | – | –
C=CCc1ccc(O)c(-c2ccc(O)cc2)c1 | 64.3 µM | 76.2 µM | 89 µM | > 100 µM | – | inactive | <25% | <25% | – | –
